Measurements collected from several papers.
Lines come from different studies, so protocols differ.
Target: MAP/microtubule affinity-regulating kinase 3 (MARK3, Homo sapiens, UniProt P27448)

| SMILES | test | conditions | remaining binding |
| --- | --- | --- | --- |
| N#Cc1ccccc1CSc1nnc2c(n1)[nH]c1ccccc12 | binding, competition with immobilised ligand | 10 µM | 93% |
| Nc1ncc2c(n1)-c1c([nH]c3ccc(C#CC4CC4)cc13)CCCC2 | binding, competition with immobilised ligand | 1 µM | 97% |
| Cc1cnn2ncc(-c3ccnc(N(C)C)n3)c2c1 | binding | 1 µM | 82% |
| O=C(Nc1cccnn1)N1CCC(=Cc2cccc(Oc3ccc(C(F)(F)F)cn3)c2)CC1 | cell-free assay, competition with immobilised ligand | 1 µM | 89% |
| COc1cnc(Nc2cccc(S(N)(=O)=O)c2)nc1N1CCN(c2ccccc2)CC1 | binding, competition with immobilised ligand | 1 µM | 100% |
| O=C(Nc1c[nH]nc1C(=O)NC1CCNCC1)c1cc(F)cc(F)c1 | binding, competition with immobilised ligand | 1 µM | 100% |
| O=C(c1ccc(Nc2nccc(-c3cc4ccccc4s3)n2)cc1)N1CCC(N2CCCC2)CC1 | binding, competition with immobilised ligand | 1 µM | 100% |
| O=C(O)[C@H]1[C@H](Cn2nnc3ccccc3c2=O)CC[C@@H]1C(=O)c1ccc(OCCC2CCOCC2)cc1 | cell-free assay, competition with immobilised ligand | 1 µM | 100% |
| C=CC(=O)N1CCC(C(=O)NCC(=O)N2CCN(c3nc(-c4cnc(N)nc4C(F)F)nc(N4CCOCC4)n3)CC2)CC1 | binding, competition with immobilised ligand | 1 µM | 65% |
| C[C@H](c1ccc(F)cc1)N(Cc1cccc(C(=O)O)c1)C(=O)c1cnc2ccccc2c1 | cell-free assay, competition with immobilised ligand | 1 µM | 100% |
| C[C@@H]1CN(c2ccc3ncc(-c4ccc5[nH]nc(C6CC6)c5c4)n3n2)C[C@H](C)O1 | binding, competition with immobilised ligand | 50 nM | 100% |
| Cc1cnc(Nc2ccc(C(=O)N3CCC(N4CCCC4)CC3)cc2)nc1-c1cc2ccccc2s1 | binding, competition with immobilised ligand | 1 µM | 100% |
| C[C@@H](c1ccc(-n2cnc3c(N)ncnc32)cc1)N1CCc2nn(C)c(Cc3ccccc3)c2C1=O | binding, competition with immobilised ligand | 0.1 µM | 93% |
| Cc1c(C(=O)O)cc(-c2ccc(C3CCNCC3)cc2)c2ccc(-c3ccc(C(F)(F)F)cc3)cc12 | binding, competition with immobilised ligand | 1 µM | 100% |
| COc1ccnn2ncc(-c3ccnc(N(C)C)n3)c12 | binding | 1 µM | 44% |
| O=C(NCCCN1CCOCC1)c1ccc(Nc2nccc(-c3cc4ccccc4s3)n2)cc1 | binding, competition with immobilised ligand | 1 µM | 100% |
| CN(C)c1nccc(-c2cnn3ncccc23)n1 | binding | 1 µM | 100% |
| CO[C@H]1CC[C@H](CNc2ccc(S(=O)(=O)NC(=O)c3ccc(N4CCN(CC5=C(c6ccc(Cl)cc6)CC(C)(C)CC5)CC4)cc3Oc3cnc4[nH]ccc4c3)cc2[N+](=O)[O-])CC1 | cell-free assay, competition with immobilised ligand | 1 µM | 96% |
| N[C@@H]1CCN(c2nccc(-c3cnn4ncccc34)n2)C1 | binding | 1 µM | 100% |
| C[C@H](c1cccc(C#N)c1)n1cc(Cl)cc(C(N)=O)c1=N | cell-free assay, competition with immobilised ligand | 1 µM | 100% |
| CC1CCCN1c1nccc(-c2cnn3ncccc23)n1 (stereo not drawn) | binding | 1 µM | 100% |
| CNC(=O)[C@@H]1CC[C@@H](n2c(-c3ccc4cnccc4c3)nc3ccc(C(=O)NCc4cccc(C(N)=O)c4)cc32)C1 | binding, competition with immobilised ligand | 1 µM | 59% |
| C[C@@H]1CCN(c2nccc(-c3cnn4ncccc34)n2)C1 | binding | 1 µM | 100% |
| CC(=O)Nc1c(C(C)=O)c(=O)n(C)c2nc(-c3ccc(Cl)cc3Cl)c(-c3ccc(Cl)cc3)cc12 | cell-free assay, competition with immobilised ligand | 1 µM | 100% |
